One assay deals with SAOS-2. Put plainly: Antitumor activity against p53 deficient human Saos2 cells after 72 hrs by MTT assay. The note with it: SAOS-2, 72 h. Type of assay: functional, cell-based. The method in brief: (§1)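 Cells seeded at 5-6 × 10⁴ per well and cultured 24 h, then exposed to a range of compound concentrations in triplicate wells; vehicle control 0.1% DMSO. After 72 h, MTT (5 mg/mL solution) added, plate shaken 1 min, then incubated 4 h at 37 °C. Formazan dissolved in DMSO and absorbance read at 570 nm. Drug-free wells served as blanks. IC50 = 50% growth inhibition.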

In assay [1] the test system is U2OS. The assay can be described thus: Antitumor activity against human U2OS cells expressing wild type p53 after 72 hrs by MTT assay. It is filed as functional, cell-based. In short, it runs like this: as §1
Assay [2] addresses Tumour suppressor p53/oncoprotein Mdm2 (Homo sapiens, UniProt Q00987). Put plainly: Inhibition of Mdm2-p53 protein interaction preincubated for 1 hr by fluorescence polarization assay.
Assay [3] relates to U2OS. The assay can be described thus: Ratio of nutlin-3a IC50 to compound IC50 for human U2OS cells expressing wild type p53. It is filed as functional.

pIC50, pKi: −log10 of the molar value. Bounds are passed on as bounds.

Sequence of Tumour suppressor p53/oncoprotein Mdm2 (P04637 whole entry): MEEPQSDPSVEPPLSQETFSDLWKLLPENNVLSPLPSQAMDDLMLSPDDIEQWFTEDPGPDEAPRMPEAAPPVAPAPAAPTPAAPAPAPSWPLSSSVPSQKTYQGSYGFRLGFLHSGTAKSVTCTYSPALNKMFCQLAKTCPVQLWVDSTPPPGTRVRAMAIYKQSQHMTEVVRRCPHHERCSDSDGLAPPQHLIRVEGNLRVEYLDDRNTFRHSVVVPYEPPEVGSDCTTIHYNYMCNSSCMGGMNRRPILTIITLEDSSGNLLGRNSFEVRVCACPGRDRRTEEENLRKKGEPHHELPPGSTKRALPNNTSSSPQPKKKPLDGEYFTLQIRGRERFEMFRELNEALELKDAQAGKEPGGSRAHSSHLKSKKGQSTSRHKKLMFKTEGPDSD
Sequence of Tumour suppressor p53/oncoprotein Mdm2 (Q00987 whole entry): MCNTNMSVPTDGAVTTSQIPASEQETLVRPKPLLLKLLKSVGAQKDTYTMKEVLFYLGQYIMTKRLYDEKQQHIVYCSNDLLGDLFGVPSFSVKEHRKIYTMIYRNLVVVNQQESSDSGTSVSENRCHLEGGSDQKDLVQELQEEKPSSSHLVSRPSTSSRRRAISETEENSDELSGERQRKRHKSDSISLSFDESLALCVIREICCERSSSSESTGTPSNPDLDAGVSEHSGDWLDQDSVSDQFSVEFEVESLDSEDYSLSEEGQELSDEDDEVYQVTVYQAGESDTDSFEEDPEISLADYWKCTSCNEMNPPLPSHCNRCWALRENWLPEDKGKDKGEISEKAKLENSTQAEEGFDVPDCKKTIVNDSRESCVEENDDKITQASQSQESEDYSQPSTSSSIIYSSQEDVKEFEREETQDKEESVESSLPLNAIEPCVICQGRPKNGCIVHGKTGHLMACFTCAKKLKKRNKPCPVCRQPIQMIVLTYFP

With `COC(=O)C(c1ccc(Cl)cc1)N1C(=O)c2ccc(NCc3ccsc3)cc2NC(=S)C1c1ccc(Cl)cc1` (configuration not stated), the results for the pIC50 with SAOS-2 and with U2OS [1] were 5.47 and less than 4.00, respectively. In assay [2], this molecule had a pKi of less than 4.00.

Regarding `COC(=O)C(c1ccc(Cl)cc1)N1C(=O)c2ccc(NCc3ccc(C(F)(F)F)cc3)cc2NC(=S)C1c1ccc(Cl)cc1` (configuration not stated), the pIC50 in the assay on SAOS-2 is 5.54; with U2OS [1], 5.97. Moreover, the “Ratio IC50” value in the assay with U2OS [3] came out at 23. The molecule also showed a pKi in assay [2] of 5.27.

On to `COC(=O)C(c1ccc(Cl)cc1)N1C(=O)c2ccccc2NC(=O)C1c1ccc(Cl)cc1` (configuration not stated), for which the values for the pIC50 in the assay with SAOS-2 and in the assay on U2OS [1] were 5.25 and 4.86, respectively. Besides, in assay [2], the pKi is 4.97.

`COC(=O)C(c1ccc(Cl)cc1)N1C(=O)c2ccc(NCc3ccco3)cc2NC(=S)C1c1ccc(Cl)cc1` (configuration not stated): the pIC50 with SAOS-2 was 4.95; in the assay on U2OS [1], 4.31. Also, the negative logarithm of the Ki (pKi) in assay [2] is 4.37.

Regarding `COC(=O)C(c1ccc(Cl)cc1)N1C(=O)c2ccc(NCc3ccc(F)cc3)cc2NC(=S)C1c1ccc(Cl)cc1` (configuration not stated), the pIC50 in the assay on SAOS-2 was 5.01; in the assay with U2OS [1], 4.51. The same molecule gave a pKi in assay [2] of 5.77.

With `COC(=O)C(c1ccc(Cl)cc1)N1C(=O)c2ccc(NCc3ccc(Cl)cc3)cc2NC(=S)C1c1ccc(Cl)cc1` (configuration not stated), the pIC50 in the assay with SAOS-2 was 4.88; with U2OS [1], 4.68. In assay [2], this molecule gave a pKi of less than 4.00.

Turning to `COC(=O)C(c1ccc(Cl)cc1)N1C(=O)c2ccc(NCC3CC3)cc2NC(=S)C1c1ccc(Cl)cc1` (configuration not stated), the results for the pIC50 in the assay with SAOS-2 and with U2OS [1] were 4.72 and less than 4.00, respectively. In addition, the pKi in assay [2] was 5.46.

With `COC(=O)C(c1ccc(Cl)cc1)N1C(=O)c2ccc(NCC3CCCCC3)cc2NC(=S)C1c1ccc(Cl)cc1` (configuration not stated), the pIC50 was 4.14 with SAOS-2 and less than 4.00 in the assay with U2OS [1]. The pKi in assay [2] was less than 4.00.

In the case of `COC(=O)C(c1ccc(Cl)cc1)N1C(=O)c2ccc(NCc3ccccc3)cc2NC(=S)C1c1ccc(Cl)cc1` (configuration not stated), the pIC50 in the assay on SAOS-2 is 4.75; in the assay on U2OS [1] it was less than 4.00. Besides, the pKi in assay [2] is 5.65.

With `COC(=O)C(c1ccc(Cl)cc1)N1C(=O)c2ccc(NCc3ccc4ccccc4c3)cc2NC(=S)C1c1ccc(Cl)cc1` (configuration not stated), the pIC50 is 4.04 with SAOS-2 and less than 4.00 with U2OS [1]. Besides, the pKi in assay [2] is less than 4.00.

For the molecule `COC(=O)C(c1ccc(Cl)cc1)N1C(=O)c2ccccc2NC(=S)C1c1ccc(Cl)cc1` (configuration not stated), the pIC50 in the assay on SAOS-2 is 5.18; in the assay on U2OS [1], 4.86. Also, the pKi in assay [2] was 6.28.

On to `COC(=O)C(c1ccc(Cl)cc1)N1C(=O)c2ccc(NCC(C)(C)C)cc2NC(=S)C1c1ccc(Cl)cc1` (configuration not stated), for which the pIC50 with SAOS-2 is 5.66; with U2OS [1] it was 4.75. This molecule also gave a pKi in assay [2] of less than 4.00.

Take `COC(=O)C(c1ccc(Cl)cc1)N1C(=O)c2ccc(NCc3ccc(OC)cc3)cc2NC(=S)C1c1ccc(Cl)cc1` (configuration not stated): the pIC50 with SAOS-2 was 4.05; in the assay with U2OS [1], less than 4.00. The same molecule gave a pKi in assay [2] of less than 4.00.

For the molecule `CCCCNc1ccc2c(c1)NC(=S)C(c1ccc(Cl)cc1)N(C(C(=O)OC)c1ccc(Cl)cc1)C2=O` (configuration not stated), the pIC50 is 4.56 in the assay with SAOS-2 and less than 4.00 in the assay on U2OS [1]. Besides, the pKi in assay [2] was 4.30.

Take `CCCCCNc1ccc2c(c1)NC(=S)C(c1ccc(Cl)cc1)N(C(C(=O)OC)c1ccc(Cl)cc1)C2=O` (configuration not stated): the pIC50 with SAOS-2 is 4.68; with U2OS [1], less than 4.00. In assay [2], this molecule had a pKi of 4.82.

As to `COC(=O)C(c1ccc(Cl)cc1)N1C(=O)c2ccc(NCc3ccc(Br)cc3)cc2NC(=S)C1c1ccc(Cl)cc1` (configuration not stated), the pIC50 in the assay on SAOS-2 was 4.86; in the assay on U2OS [1], 4.83. For the same molecule, the negative-log Ki (pKi) in assay [2] was less than 4.00.

As to `CCCNc1ccc2c(c1)NC(=S)C(c1ccc(Cl)cc1)N(C(C(=O)OC)c1ccc(Cl)cc1)C2=O` (configuration not stated), the pIC50 was 4.91 in the assay on SAOS-2 and 4.04 with U2OS [1]. The molecule further showed a pKi in assay [2] of 5.99.

Turning to `COC(=O)C(c1ccc(Cl)cc1)N1C(=O)c2ccc(NCC(C)C)cc2NC(=S)C1c1ccc(Cl)cc1` (configuration not stated), the results for the pIC50 with SAOS-2 and in the assay with U2OS [1] were 4.80 and less than 4.00, respectively. In addition, in assay [2], the pKi is 6.49.

With `COc1ccc(C2=N[C@@H](c3ccc(Cl)cc3)[C@@H](c3ccc(Cl)cc3)N2C(=O)N2CCNC(=O)C2)c(OC(C)C)c1` [NUTLIN-3], the pIC50 in the assay on SAOS-2 was 4.26; with U2OS [1] it was 4.61.

The values are drawn from ChEMBL document CHEMBL1909543, “Synthesis and biological evaluation of thio-benzodiazepines as novel small molecule inhibitors of the p53-MDM2 protein-protein interaction” (Eur J Med Chem, 2011).
